Converted amounts (≈) assume the structure as drawn.

Holding throughout (type): functional
For test [1], the system named is Staphylococcus aureus. Description: Minimum inhibitory concentration (MIC) against Staphylococcus aureus ATCC 25293. The method, boiled down: (§1)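 Broth microdilution in Mueller–Hinton broth supplemented with 50% human serum; inoculum 5 × 10⁵ cfu/mL.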
Test [2] deals with Escherichia coli. Description: Minimum inhibitory concentration (MIC) against Escherichia coli MG1655 tolC. The method in brief: as §1
Test [3] has as its system Enterobacter cloacae. Briefly: Minimum inhibitory concentration (MIC) against Enterobacter cloacae ATCC 35030. The method in brief:
as §1

The test system of test [4] is Escherichia coli. Description: Minimum inhibitory concentration (MIC) against Escherichia coli MG1655. The method, boiled down: as §1
Test [5] has as its system Pseudomonas aeruginosa. Briefly: Minimum inhibitory concentration (MIC) against Pseudomonas aeruginosa PA01. The method in brief:
as §1

Test [6] relates to Klebsiella pneumoniae. Briefly: Minimum inhibitory concentration (MIC) against Klebsiella pneumoniae ATCC 13882. The method in brief: as §1
In test [7] the test system is Streptococcus pneumoniae. Description: Minimum inhibitory concentration (MIC) against Streptococcus pneumoniae 1005. The method in brief: as §1
The test system of test [8] is Escherichia coli. Description: Minimum inhibitory concentration (MIC) against Escherichia coli ATCC 25922. The method, boiled down:
as §1

The subject of test [9] is Escherichia coli. Description: Minimum inhibitory concentration (MIC) against Escherichia coli MG1655; Inactive. The method, boiled down: as §1
Test [10] deals with Staphylococcus aureus. Description: Minimum inhibitory concentration (MIC) against Staphylococcus aureus […]; Inactive. The method in brief: as §1
The subject of test [11] is Klebsiella pneumoniae. Description: Minimum inhibitory concentration (MIC) against Klebsiella pneumoniae ATCC 13882; Inactive. The method, boiled down: as §1
For test [12], the system named is Escherichia coli. Description: Minimum inhibitory concentration (MIC) against Escherichia coli ATCC 25922; Inactive. The method, boiled down:
as §1

Test [13] relates to Escherichia coli. Briefly: Minimum inhibitory concentration (MIC) against Escherichia coli MG1655 tolC; Inactive. The method in brief:
as §1

In test [14] the test system is Enterobacter cloacae. Description: Minimum inhibitory concentration (MIC) against Enterobacter cloacae ATCC 35030; Inactive. The method in brief: as §1
The subject of test [15] is Streptococcus pneumoniae. Description: Minimum inhibitory concentration (MIC) against Streptococcus pneumoniae 1005; Inactive. The method, boiled down: as §1
Test [16] concerns Pseudomonas aeruginosa. Description: Minimum inhibitory concentration (MIC) against Pseudomonas aeruginosa PA01; Inactive. The method, boiled down: as §1
The species entered for test [17] is Mus musculus. Briefly: Compound was evaluated for its efficacy in an Escherichia coli murine septicemia model. The method in brief: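 Mice infected intraperitoneally with about 1 × 10⁵ cfu of E. coli ATCC25922; compound given intravenously at 1 and 5 h post-infection.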
[18] abbreviates: Staphylococcus aureus, ATCC 25293, read-out: MIC.
[19] abbreviates: Escherichia coli, MG1655, read-out: MIC.
[20] abbreviates: Enterobacter cloacae, ATCC 35030, read-out: MIC.
Setting [21] is: Escherichia coli, read-out: MIC.
[22] abbreviates: Pseudomonas aeruginosa, read-out: MIC.
[23] abbreviates: Klebsiella pneumoniae, ATCC 13882, read-out: MIC.
The mark [24] stands for this setting: Escherichia coli, ATCC 25922, read-out: MIC.

As to `CN(CC(=O)O)NC(=O)C[C@H](N)CC1CC1N` (stereo partly specified), the MIC (usually the lowest concentration that inhibits growth of the organism) was found to be 256 µg/mL (≈ 1050 µM) in test [1] (setting [18]); 32 µg/mL (≈ 131 µM) in test [2] (setting [19]); 128 µg/mL (≈ 524 µM) in [3] (setting [20]); 64 µg/mL (≈ 262 µM) in test [4] (setting [21]); 256 µg/mL (≈ 1050 µM) in [5] (setting [22]); 32 µg/mL (≈ 131 µM) in [6] (setting [23]). For the same compound, the results for the minimum inhibitory concentration (MIC) in [7] and in test [8] (setting [24]) were 128 µg/mL (≈ 524 µM) and 64 µg/mL (≈ 262 µM), respectively.
In the case of `CN(CC(=O)O)NC(=O)C[C@H](N)c1csc(CNC(=O)OC(C)(C)C)n1`, the MIC in test [9], in [10], in [11], in test [12], in test [13] and in [14] was > 256 µg/mL each time. Besides, the minimum inhibitory concentration (MIC) in [15] and in test [16] was > 256 µg/mL in each case.
In the case of `CN(CC(=O)O)NC(=O)CC(N)C1CCC(N)CC1` (stereo unspecified), the MIC in test [1] (setting [18]) turned out to be 128 µg/mL (≈ 470 µM); in test [2] (setting [19]), 32 µg/mL (≈ 117 µM); in [3] (setting [20]), 128 µg/mL (≈ 470 µM); in test [4] (setting [21]) it was 64 µg/mL (≈ 235 µM); in test [5] (setting [22]) it was 256 µg/mL (≈ 940 µM); in [6] (setting [23]) it was 32 µg/mL (≈ 117 µM). Moreover, the minimal inhibitory concentration (MIC) in test [7] and in [8] (setting [24]) was 128 µg/mL (≈ 470 µM) in each case.
Take `CN(CC(=O)O)NC(=O)C[C@H](N)C[C@@H](O)CN` [NEGAMYCIN]: the ED50 (in general, the dose at which the effect has come halfway, by size or by number of responders) in test [17] was found to be 5.1 mg/kg.
With `CN(CC(=O)O)NC(=O)CC(N)C1CCCC(N)C1` (stereo unspecified), the MIC in test [1] (setting [18]) was 256 µg/mL (≈ 940 µM); in test [2] (setting [19]) it was 64 µg/mL (≈ 235 µM); in test [3] (setting [20]) it was 256 µg/mL (≈ 940 µM); in test [4] (setting [21]), 128 µg/mL (≈ 470 µM); in test [5] (setting [22]), > 256 µg/mL; in test [6] (setting [23]), 64 µg/mL (≈ 235 µM). Besides, the minimum inhibitory concentration (MIC) in [7] was 128 µg/mL (≈ 470 µM); in test [8] (setting [24]) it was 256 µg/mL (≈ 940 µM).
As for `CN(CC(=O)O)NC(=O)C[C@H](N)C1CC1N` (stereo in doubt; 35e1), the minimal inhibitory concentration (MIC) in test [1], in test [2], in test [3], in test [4], in [5] and in test [6] was >128 µg/mL each time. The minimum inhibitory concentration (MIC) in [8] was >128 µg/mL.
`CN(CC(=O)O)NC(=O)CC(N)[C@H]1CC[C@@H](N)C1` (stereo partly specified): the MIC in test [1] (setting [18]) came out at 128 µg/mL (≈ 496 µM); in test [2] (setting [19]), 64 µg/mL (≈ 248 µM); in test [3] (setting [20]), 128 µg/mL (≈ 496 µM); in test [4] (setting [21]), 128 µg/mL (≈ 496 µM); in test [5] (setting [22]) it was 256 µg/mL (≈ 991 µM); in [6] (setting [23]), 64 µg/mL (≈ 248 µM). The MIC in [7] and in test [8] (setting [24]) was 128 µg/mL (≈ 496 µM) each time.
On to `CN(CC(=O)O)NC(=O)C[C@H](N)c1csc(CCNC(=O)OC(C)(C)C)n1`, for which the minimal inhibitory concentration (MIC) in [9], in test [10], in [11], in [12], in [13] and in test [14] was > 256 µg/mL in each case. Besides, the minimum inhibitory concentration (MIC) in test [15] and in test [16] was > 256 µg/mL throughout.
As for `CN(CC(=O)O)NC(=O)C[C@H](N)C1CC1N` (stereo in doubt; 35e2), the MIC in [1] (setting [18]), in [2] (setting [19]), in test [3] (setting [20]), in test [4] (setting [21]), in test [5] (setting [22]) and in [6] (setting [23]) was 128 µg/mL (≈ 556 µM) in each case. In addition, the MIC in test [8] (setting [24]) worked out at 128 µg/mL (≈ 556 µM).
With `CN(CC(=O)O)NC(=O)C[C@H](N)/C=C(\F)CN`, the minimum inhibitory concentration (MIC) in test [1] (setting [18]), in [2] (setting [19]), in test [3] (setting [20]), in [4] (setting [21]), in [5] (setting [22]) and in [6] (setting [23]) was > 256 µg/mL in each case. Also, the minimum inhibitory concentration (MIC) in [7] is 256 µg/mL (≈ 1030 µM); in [8] (setting [24]), > 256 µg/mL.
As to `CN(CC(=O)O)NC(=O)C[C@H](N)C1CC1CN` (stereo partly specified), the MIC in [1] (setting [18]), in [2] (setting [19]), in test [3] (setting [20]), in test [4] (setting [21]), in test [5] (setting [22]) and in test [6] (setting [23]) was > 128 µg/mL in each case. For the same compound, in test [8] (setting [24]), the minimal inhibitory concentration (MIC) was > 128 µg/mL.
With `CN(CC(=O)O)NC(=O)C[C@H](N)CCCN`, the MIC in [1] (setting [18]) was found to be 64 µg/mL (≈ 276 µM); in [2] (setting [19]), 4 µg/mL (≈ 17.2 µM); in [3] (setting [20]) it was 4 µg/mL (≈ 17.2 µM); in test [4] (setting [21]), 8 µg/mL (≈ 34.4 µM); in test [5] (setting [22]) it was 64 µg/mL (≈ 276 µM); in test [6] (setting [23]), 8 µg/mL (≈ 34.4 µM). Also, the MIC in test [7] is 64 µg/mL (≈ 276 µM); in test [8] (setting [24]), 16 µg/mL (≈ 68.9 µM). In addition, the 50% effective dose (ED50) in test [17] was determined as 4.8 mg/kg.
On to `CN(CC(=O)O)NC(=O)CC1(N)CCC(N)CC1` (stereo unspecified), for which the minimal inhibitory concentration (MIC) in [9], in test [10], in [11], in test [12], in test [13] and in [14] was > 256 µg/mL in each case. Further, the MIC in [15] and in test [16] was > 256 µg/mL in each case.
Take `CN(CC(=O)O)NC(=O)C[C@H](N)/C=C/CN`: the minimal inhibitory concentration (MIC) in [1] (setting [18]), in test [2] (setting [19]), in test [3] (setting [20]), in [4] (setting [21]), in test [5] (setting [22]) and in test [6] (setting [23]) was > 256 µg/mL each time. In addition, the minimum inhibitory concentration (MIC) in [7] was 256 µg/mL (≈ 1110 µM); in test [8] (setting [24]), > 256 µg/mL.
As to `CN(CC(=O)O)NC(=O)C[C@H](N)c1csc(N)n1`, the MIC in test [9], in test [10], in test [11], in test [12], in [13] and in [14] was > 256 µg/mL in each case. Further, the minimum inhibitory concentration (MIC) in test [15] and in test [16] was > 256 µg/mL each time.
Take `CN(CC(=O)O)NC(=O)C[C@H](N)Cc1csc(CCNC(=O)OC(C)(C)C)n1`: the MIC in [9], in [10], in [11], in test [12], in [13] and in test [14] was > 256 µg/mL in each case. Moreover, the minimum inhibitory concentration (MIC) in test [15] and in test [16] was > 256 µg/mL in each case.
Regarding `CN(CC(=O)O)NC(=O)C[C@H](N)Cc1csc(CNC(=O)OC(C)(C)C)n1`, the minimum inhibitory concentration (MIC) in [9], in test [10], in test [11], in test [12], in test [13] and in test [14] was > 256 µg/mL in each case. Further, the minimal inhibitory concentration (MIC) in [15] and in test [16] was > 256 µg/mL in each case.
Turning to `CN(CC(=O)O)NC(=O)C[C@H](N)C1CCCNC1` (stereo partly specified), the minimum inhibitory concentration (MIC) in [1] (setting [18]), in test [2] (setting [19]), in test [3] (setting [20]), in test [4] (setting [21]), in test [5] (setting [22]) and in [6] (setting [23]) was > 128 µg/mL throughout. For the same compound, the MIC in test [7] and in test [8] (setting [24]) was > 128 µg/mL throughout.
For `CN(CC(=O)O)NC(=O)C[C@H](N)/C=C(/F)CN`, the MIC in [1] (setting [18]), in test [2] (setting [19]), in test [3] (setting [20]), in test [4] (setting [21]), in test [5] (setting [22]) and in [6] (setting [23]) was > 256 µg/mL each time. Moreover, the minimum inhibitory concentration (MIC) is 256 µg/mL (≈ 1030 µM) in test [7] and > 256 µg/mL in [8] (setting [24]).
For the compound `CN(CC(=O)O)NC(=O)C[C@H](N)Cc1csc(N)n1`, the MIC in test [9], in [10], in [11], in test [12], in [13] and in test [14] was > 256 µg/mL in each case. Further, the minimum inhibitory concentration (MIC) in [15] and in [16] was > 256 µg/mL in each case.

Source of the values: ChEMBL document CHEMBL1146783, “Conformationally restricted analogs of deoxynegamycin” (Bioorg Med Chem Lett, 2004).
